Results published in ChEMBL document CHEMBL4190334, “Evaluation of Oxetan-3-ol, Thietan-3-ol, and Derivatives Thereof as Bioisosteres of the Carboxylic Acid Functional Group” (ACS Med Chem Lett, 2017).

Key:
[1] = biological target: T1, Polyunsaturated fatty acid 5-lipoxygenase (Rattus norvegicus, UniProt P12527); test: Inhibition of 5-LOX in RBL1 cells assessed as reduction in LTB4 production using A23187-induced arachidonic acid as substrate preincubated for 2 hrs followed by A23187 addition measured after 15 mins by LC-MS/MS analysis; type: cell-based
T1 sequence (P12527 whole entry): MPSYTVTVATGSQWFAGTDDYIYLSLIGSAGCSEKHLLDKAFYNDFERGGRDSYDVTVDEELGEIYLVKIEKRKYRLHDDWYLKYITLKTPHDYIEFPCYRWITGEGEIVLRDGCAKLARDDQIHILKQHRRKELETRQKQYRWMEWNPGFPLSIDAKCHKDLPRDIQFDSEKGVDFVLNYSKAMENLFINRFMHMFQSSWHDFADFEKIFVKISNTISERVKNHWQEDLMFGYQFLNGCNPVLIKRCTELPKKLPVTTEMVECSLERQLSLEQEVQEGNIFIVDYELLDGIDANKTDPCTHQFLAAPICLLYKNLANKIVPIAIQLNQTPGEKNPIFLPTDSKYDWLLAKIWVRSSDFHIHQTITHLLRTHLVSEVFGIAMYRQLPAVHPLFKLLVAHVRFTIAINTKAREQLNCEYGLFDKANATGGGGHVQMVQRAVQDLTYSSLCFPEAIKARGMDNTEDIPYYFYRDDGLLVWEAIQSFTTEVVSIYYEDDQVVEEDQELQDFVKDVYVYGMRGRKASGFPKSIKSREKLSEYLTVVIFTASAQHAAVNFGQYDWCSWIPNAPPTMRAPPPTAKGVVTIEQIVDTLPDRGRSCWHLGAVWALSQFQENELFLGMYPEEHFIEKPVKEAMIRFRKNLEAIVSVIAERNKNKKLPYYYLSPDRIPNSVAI
Procedure, shortened: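 RBL-1 cells incubated 2 h with test compound at several concentrations, then A23187 (12 μM) added for 15 min to trigger arachidonic acid release; LTB4 in culture supernatant quantified by LC–MS/MS. Triplicate samples per concentration; IC50 with 95% confidence interval from sigmoidal curve fit.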

[2] = biological target: T2, Cyclooxygenase (Rattus norvegicus, UniProt P35355+Q63921); test: Inhibition of COX in RBL1 cells assessed as reduction in PGE2/D2 production using A23187-induced arachidonic acid as substrate preincubated for 2 hrs followed by A23187 addition measured after 15 mins by LC-MS/MS analysis; type: cell-based
T2 sequence (P35355 whole entry): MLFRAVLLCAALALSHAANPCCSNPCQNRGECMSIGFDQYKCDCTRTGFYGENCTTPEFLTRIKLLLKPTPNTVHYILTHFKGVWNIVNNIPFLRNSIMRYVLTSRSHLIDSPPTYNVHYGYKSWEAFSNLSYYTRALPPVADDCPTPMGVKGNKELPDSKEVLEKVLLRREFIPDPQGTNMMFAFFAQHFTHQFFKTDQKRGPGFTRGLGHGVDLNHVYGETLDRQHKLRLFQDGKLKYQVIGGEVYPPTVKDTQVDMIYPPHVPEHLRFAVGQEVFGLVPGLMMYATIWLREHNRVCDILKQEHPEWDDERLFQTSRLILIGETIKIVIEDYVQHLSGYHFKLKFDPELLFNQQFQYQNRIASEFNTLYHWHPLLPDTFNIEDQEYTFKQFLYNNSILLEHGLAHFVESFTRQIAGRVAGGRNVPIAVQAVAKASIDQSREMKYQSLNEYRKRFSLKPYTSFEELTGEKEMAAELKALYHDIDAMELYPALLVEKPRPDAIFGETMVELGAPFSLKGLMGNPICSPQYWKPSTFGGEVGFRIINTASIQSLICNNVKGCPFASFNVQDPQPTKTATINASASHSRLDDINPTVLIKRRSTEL
T2 sequence (Q63921 whole entry): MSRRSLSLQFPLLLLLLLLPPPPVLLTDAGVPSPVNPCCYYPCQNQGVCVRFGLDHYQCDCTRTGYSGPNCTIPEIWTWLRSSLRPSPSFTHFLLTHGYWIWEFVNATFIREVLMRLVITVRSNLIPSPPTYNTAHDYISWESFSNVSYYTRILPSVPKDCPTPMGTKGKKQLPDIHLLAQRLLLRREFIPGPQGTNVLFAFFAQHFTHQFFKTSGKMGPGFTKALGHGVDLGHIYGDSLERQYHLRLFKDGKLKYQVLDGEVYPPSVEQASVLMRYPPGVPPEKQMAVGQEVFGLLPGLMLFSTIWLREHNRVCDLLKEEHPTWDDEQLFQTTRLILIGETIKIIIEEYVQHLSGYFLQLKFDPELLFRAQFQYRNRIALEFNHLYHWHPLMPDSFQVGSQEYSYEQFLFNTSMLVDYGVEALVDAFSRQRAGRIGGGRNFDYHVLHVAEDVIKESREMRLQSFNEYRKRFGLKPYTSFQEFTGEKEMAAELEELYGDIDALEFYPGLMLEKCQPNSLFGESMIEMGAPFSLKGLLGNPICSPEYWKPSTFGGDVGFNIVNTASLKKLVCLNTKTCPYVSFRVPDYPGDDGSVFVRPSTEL

[3] = Dissociation constant, pKa of the compound by capillary electrophoresis method; type: physicochemical
[4] = n-Octanol-aqueous buffer distribution coefficient, log D of the compound at pH 7.4 by LC-MS method; type: physicochemical
[5] = Effective permeability of the compound by PAMPA; type: ADME; details: read-out: Peff
Procedure, shortened: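 PAMPA run externally; effective permeability reported together with membrane retention and log apparent permeability coefficient.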

[6] = Effective permeability of the compound assessed as membrane retention by PAMPA relative to control; type: ADME

SMILES | IC50 [1] [µM] | IC50 [2] [µM] | pKa [3] | logD [4] | Papp [5] [×10⁻⁶ cm/s] | R% [6] [%]
CC(C)Cc1ccc(C(C)C2(O)C[S+]([O-])C2)cc1 (centres undefined) | 11.7 | 17.4 |  |  |  | 
O=S1(=O)CC(O)(CCc2ccccc2)C1 |  |  | 9.31 | 1.24 | 12.2 | 10.7
CC(C)Cc1ccc(C2CC(O)=CC2=O)cc1 (centres undefined) | > 100 | 28.1 |  |  |  | 
[O-][S+]1CC(O)(CCc2ccccc2)C1 (centres undefined) |  |  | > 12 | 1.22 | 6.23 | 10
CC(C)Cc1ccc(C(C)C2(O)CSC2)cc1 (centres undefined) | 7.6 | > 100 |  |  |  | 
CC(C)Cc1ccc(C(C)C2(O)CS(=O)(=O)C2)cc1 (centres undefined) | 20.2 | 14.6 |  |  |  | 
CC(C)Cc1ccc(C(C)c2nnn[nH]2)cc1 (centres undefined) | > 100 | 31.8 |  |  |  | 
CC(C)Cc1ccc(C(C)C2(O)COC2)cc1 (centres undefined) | 8.4 | 34.1 |  |  |  | 
OC1(CCc2ccccc2)CSC1 |  |  | > 12 | 2.99 | 13.2 | 11.4
OC1(CCc2ccccc2)COC1 |  |  | > 12 | 2.07 | 8.27 | -11.9
CC(C)Cc1ccc(C(C)C(=O)O)cc1 (centres undefined) [IBUPROFEN] | > 100 |  |  |  |  | 
